Drawing on ChEMBL document CHEMBL3044977, “Synthesis and fungicidal activity of enantiomerically pure (R)- and (S)-silicon-containing azole fungicides” (Bioorg Med Chem, 2004), this text covers Activity and IC50 for 3 compounds.

A value given as a limit tells only on which side of the number the result lay.

Test [1] has as its system Pyricularia oryzae. Description: Antifungal activity against Magnaporthe oryzae infected compound pre-treated rice seedlings through submerged application assessed as concentration required to prevent rice blast disease development measured per 10 acres after 7 days under greenhouse condition. Format: functional.
The subject of test [2] is Rhizoctonia solani. Description: Antifungal activity against Rhizoctonia solani infected compound pre-treated rice seedlings through submerged application assessed as concentration required to prevent rice sheath blight disease development measured per 10 acres after 7 days under greenhouse condition. The test is classed as functional.
For test [3], the system named is Pyricularia oryzae. Description: Fungicidal activity against Magnaporthe oryzae assessed as inhibition of mycelial growth after 24 to 48 hr by agar dilution method. Format: functional, organism-based. Put shortly:
(§1)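 Agar dilution on potato dextrose agar. Test compounds were serially diluted in DMSO containing 10% Tween 20, and 0.1 mL of each dilution went into a petri dish with 10 mL of agar medium, which was then solidified. IC50 was taken as the concentration giving 50% inhibition.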

Test [4] has as its system Rhizoctonia solani. Description: Fungicidal activity against Rhizoctonia solani assessed as inhibition of mycelial growth after 24 to 48 hr by agar dilution method. Format: functional, organism-based. Put shortly: as §1

Take `C[Si](C)(C)C[C@@](O)(Cn1cncn1)c1ccc(F)cc1`: the Activity in test [1] and in test [2] was greater than 100 g each time. Moreover, the IC50 worked out at 33.5 ppm in test [3] and 0.54 ppm in test [4].
Turning to `C[Si](C)(C)C[C@](O)(Cn1cncn1)c1ccc(F)cc1`, the Activity came out at 100 g in test [1] and 25 g in test [2]. Besides, the values for the IC50 in test [3] and in test [4] were 0.95 ppm and 0.016 ppm, respectively.
In the same order, the values of `C[Si](C)(C)CC(O)(Cn1cncn1)c1ccc(F)cc1` (racemic) [SIMECONAZOLE] are 100 g, 25 g, 1.25 ppm and 0.042 ppm.
